# Measured values from ChEMBL document CHEMBL1821590, “Novel dihydropyrimidines and its pyrazole derivatives: synthesis and pharmacological screening” (Eur J Med Chem, 2011).
# Experiments:
# Assay type in all cases: functional
# Metaphire posthuma [1] = test: Anthelmintic activity against Pheretima posthuma assessed as time taken for parasite death at 0.5% w/v
# Summary of the method: (§1)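 Earthworms (Pheretima posthuma, spelled Perituma posthuma in text) exposed to test compounds at 0.1, 0.2 and 0.5% w/v. Albendazole served as standard, with an untreated control. Paralysis was recorded as the time until worms became motionless, then time to death was recorded, in minutes. Each value is the mean of three determinations with S.D.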
# Staphylococcus aureus [2] = test: Antimicrobial activity against Staphylococcus aureus at 25 ug/ml by agar plate diffusion technique; settings: read-out: IZ
# Summary of the method: (§2)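 Agar plate diffusion against E. coli, P. aeruginosa, S. aureus and B. subtilis, with compounds at 25, 50 and 100 µg/mL. Streptomycin as standard.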
# [3] = Antioxidant activity assessed as potassium ferricyanide ion reducing power after 20 mins
# Summary of the method: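 Oyaizu method. Samples or ascorbic acid in DMF (12.5–100 µg/mL) mixed with 0.2 M phosphate buffer pH 6.6 and 1% potassium ferricyanide, 20 min at 50 °C. 10% TCA added, centrifuged. Supernatant mixed with water and 0.1% FeCl3, read at 700 nm. % = [(Vt/Vc) − 1] × 100. IC50 derived.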
# Bacillus subtilis [4] = test: Antimicrobial activity against Bacillus subtilis at 100 ug/ml by agar plate diffusion technique; settings: read-out: IZ; summary of the method: as §2
# Staphylococcus aureus [5] = test: Antimicrobial activity against Staphylococcus aureus at 100 ug/ml by agar plate diffusion technique; settings: read-out: IZ; summary of the method: as §2
# [6] = Antiinflammatory activity assessed as inhibition of albumin denaturation at 100 ug/ml by UV-visible spectrophotometry
# Summary of the method: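 Compounds dissolved in minimal DMF, diluted in PBS pH 7.4 (final DMF <2.5%). 1 mL test solution (100 µg/mL) plus 1 mL 1% albumin in PBS, 15 min at 27 ± 1 °C, then heated 10 min at 60 ± 1 °C. After cooling, turbidity read at 660 nm. % inhibition = [(Vt/Vc) − 1] × 100 against a no-drug control. Triplicate, averaged. Diclofenac standard.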
# Pseudomonas aeruginosa [7] = test: Antimicrobial activity against Pseudomonas aeruginosa at 50 ug/ml by agar plate diffusion technique; settings: read-out: IZ; summary of the method: as §2
# Aspergillus niger [8] = test: Antimicrobial activity against Aspergillus niger at 50 ug/ml by paper disc method; settings: read-out: IZ
# Summary of the method: (§3)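 Paper disc method against A. niger and C. albicans, with compounds at 25, 50 and 100 µg/mL. Amphotericin-B as standard.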
# Pseudomonas aeruginosa [9] = test: Antimicrobial activity against Pseudomonas aeruginosa at 100 ug/ml by agar plate diffusion technique; settings: read-out: IZ; summary of the method: as §2
# Aspergillus niger [10] = test: Antimicrobial activity against Aspergillus niger at 100 ug/ml by paper disc method; settings: read-out: IZ; summary of the method: as §3
# Escherichia coli [11] = test: Antimicrobial activity against Escherichia coli at 25 ug/ml by agar plate diffusion technique; settings: read-out: IZ; summary of the method: as §2
# Candida albicans [12] = test: Antimicrobial activity against Candida albicans at 50 ug/ml by paper disc method; settings: read-out: IZ; summary of the method: as §3
# Staphylococcus aureus [13] = test: Antimicrobial activity against Staphylococcus aureus at 50 ug/ml by agar plate diffusion technique; settings: read-out: IZ; summary of the method: as §2
# [14] = Antioxidant activity assessed as hydrogen peroxide scavenging activity after 10 mins
# Summary of the method: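 H2O2 (20 mM) in PBS pH 7.4. 1 mL of sample or ascorbic acid in methanol (12.5–100 µg/mL) added to 2 mL H2O2 solution. A230 read after 10 min. % inhibition = [1 − (Vt/Vc)] × 100. Triplicate, averaged. IC50 derived from % inhibition across concentrations.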
# Escherichia coli [15] = test: Antimicrobial activity against Escherichia coli at 100 ug/ml by agar plate diffusion technique; settings: read-out: IZ; summary of the method: as §2
# Bacillus subtilis [16] = test: Antimicrobial activity against Bacillus subtilis at 50 ug/ml by agar plate diffusion technique; settings: read-out: IZ; summary of the method: as §2
# Metaphire posthuma [17] = test: Anthelmintic activity against Pheretima posthuma assessed as time taken for complete parasite paralysis at 0.1% w/v
# Summary of the method: (§4)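 Earthworms (Pheretima posthuma) exposed to test solutions at 0.1, 0.2 and 0.5% w/v; time in minutes to complete paralysis (worms motionless) recorded. Albendazole as standard. Mean of three determinations ± S.D.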
# [18] = Antioxidant activity assessed as inhibition of lipid peroxidation using egg lecithin liposomes incubated for 1 hr
# Summary of the method: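 Egg lecithin (3 mg/mL, phosphate buffer pH 7.4) sonicated 10 min to form liposomes. Sample or ascorbic acid (12.5–100 µg/mL) added. Peroxidation induced with FeCl3 and L-ascorbic acid, 1 h at 37 °C. Stopped with HCl/TCA/TBA/BHA, boiled 15 min, centrifuged, supernatant read at 532 nm. Triplicate. % inhibition vs control. IC50 derived.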
# Metaphire posthuma [19] = test: Anthelmintic activity against Pheretima posthuma assessed as time taken for parasite death at 0.1% w/v; summary of the method: as §1
# Metaphire posthuma [20] = test: Anthelmintic activity against Pheretima posthuma assessed as time taken for complete parasite paralysis at 0.5% w/v; summary of the method: as §4
# Escherichia coli [21] = test: Antimicrobial activity against Escherichia coli at 50 ug/ml by agar plate diffusion technique; settings: read-out: IZ; summary of the method: as §2
# Candida albicans [22] = test: Antimicrobial activity against Candida albicans at 25 ug/ml by paper disc method; settings: read-out: IZ; summary of the method: as §3
# Aspergillus niger [23] = test: Antimicrobial activity against Aspergillus niger at 25 ug/ml by paper disc method; settings: read-out: IZ; summary of the method: as §3
# Pseudomonas aeruginosa [24] = test: Antimicrobial activity against Pseudomonas aeruginosa at 25 ug/ml by agar plate diffusion technique; settings: read-out: IZ; summary of the method: as §2
# Metaphire posthuma [25] = test: Anthelmintic activity against Pheretima posthuma assessed as time taken for complete parasite paralysis at 0.2% w/v; summary of the method: as §4
# Bacillus subtilis [26] = test: Antimicrobial activity against Bacillus subtilis at 25 ug/ml by agar plate diffusion technique; settings: read-out: IZ; summary of the method: as §2
# [27] = Antioxidant activity assessed as nitric oxide radical scavenging activity after 150 mins
# Summary of the method: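 10 mM sodium nitroprusside (4 mL), PBS pH 7.4 (1 mL) and sample or ascorbic acid in DMSO (1 mL, 12.5–100 µg/mL), incubated 150 min at 25 °C. Nitrite detected with sulphanilic acid (5 min) then naphthylethylenediamine (30 min, diffused light). Read at […]. Triplicate. % inhibition = [1 − (Vt/Vc)] × 100. IC50 derived from it.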
# Candida albicans [28] = test: Antimicrobial activity against Candida albicans at 100 ug/ml by paper disc method; settings: read-out: IZ; summary of the method: as §3
# Metaphire posthuma [29] = test: Anthelmintic activity against Pheretima posthuma assessed as time taken for parasite death at 0.2% w/v; summary of the method: as §1
SMILES,Time (Metaphire posthuma [1]),zone of inhibition at 25 µg/mL (Staphylococcus aureus [2]),IC50 [3],zone of inhibition at 100 µg/mL (Bacillus subtilis [4]),zone of inhibition at 100 µg/mL (Staphylococcus aureus [5]),inhibition [6],zone of inhibition at 50 µg/mL (Pseudomonas aeruginosa [7]),zone of inhibition at 50 µg/mL (Aspergillus niger [8]),zone of inhibition at 100 µg/mL (Pseudomonas aeruginosa [9]),zone of inhibition at 100 µg/mL (Aspergillus niger [10]),zone of inhibition at 25 µg/mL (Escherichia coli [11]),zone of inhibition at 50 µg/mL (Candida albicans [12]),zone of inhibition at 50 µg/mL (Staphylococcus aureus [13]),IC50 [14],zone of inhibition at 100 µg/mL (Escherichia coli [15]),zone of inhibition at 50 µg/mL (Bacillus subtilis [16]),Time (Metaphire posthuma [17]),IC50 [18],Time (Metaphire posthuma [19]),Time (Metaphire posthuma [20]),other results
Cn1c(NN)nc(-c2ccccc2O)c(C#N)c1=O,44.1 min,10.6 mm,38 µg/mL,22.2 mm,17.7 mm,34.4%,9.17 mm,10.6 mm,13 mm,16.5 mm,8.39 mm,12.5 mm,12.2 mm,30 µg/mL,11.2 mm,13.8 mm,35.42 min,34 µg/mL,50.13 min,30.13 min,zone of inhibition at 50 µg/mL (Escherichia coli [21]): 9.58 mm; zone of inhibition at 25 µg/mL (Candida albicans [22]): 9.62 mm; zone of inhibition at 25 µg/mL (Aspergillus niger [23]): 8.24 mm; zone of inhibition at 25 µg/mL (Pseudomonas aeruginosa [24]): 7.27 mm; Time (Metaphire posthuma [25]): 33.85 min; zone of inhibition at 25 µg/mL (Bacillus subtilis [26]): 9.81 mm; IC50 [27]: 46 µg/mL; zone of inhibition at 100 µg/mL (Candida albicans [28]): 17.7 mm; Time (Metaphire posthuma [29]): 37.1 min
CCOC(=O)c1cnn(-c2nc(-c3ccc(Cl)cc3)c(C#N)c(=O)n2C)c1N,56.33 min,13.1 mm,64 µg/mL,25.4 mm,22 mm,64.6%,17.1 mm,15.6 mm,25.7 mm,23.8 mm,14.7 mm,16 mm,17.1 mm,94 µg/mL,25 mm,16.7 mm,49.28 min,88 µg/mL,64.72 min,34.76 min,zone of inhibition at 50 µg/mL (Escherichia coli [21]): 19.5 mm; zone of inhibition at 25 µg/mL (Candida albicans [22]): 12.2 mm; zone of inhibition at 25 µg/mL (Aspergillus niger [23]): 11.6 mm; zone of inhibition at 25 µg/mL (Pseudomonas aeruginosa [24]): 11.8 mm; Time (Metaphire posthuma [25]): 41.03 min; zone of inhibition at 25 µg/mL (Bacillus subtilis [26]): 14.2 mm; IC50 [27]: 87 µg/mL; zone of inhibition at 100 µg/mL (Candida albicans [28]): 21.8 mm; Time (Metaphire posthuma [29]): 58.23 min
CSc1nc(-c2ccccc2F)c(C#N)c(=O)n1C,69.54 min,12.2 mm,61 µg/mL,29.4 mm,20.9 mm,69.3%,10.4 mm,14.9 mm,11.8 mm,22.7 mm,10.9 mm,12.1 mm,15.3 mm,63 µg/mL,14.2 mm,20.2 mm,72.34 min,58 µg/mL,90.4 min,55.17 min,zone of inhibition at 50 µg/mL (Escherichia coli [21]): 13.8 mm; zone of inhibition at 25 µg/mL (Candida albicans [22]): 10.8 mm; zone of inhibition at 25 µg/mL (Aspergillus niger [23]): 12.7 mm; zone of inhibition at 25 µg/mL (Pseudomonas aeruginosa [24]): 9.17 mm; Time (Metaphire posthuma [25]): 71.4 min; zone of inhibition at 25 µg/mL (Bacillus subtilis [26]): 16.9 mm; IC50 [27]: 78 µg/mL; zone of inhibition at 100 µg/mL (Candida albicans [28]): 16 mm; Time (Metaphire posthuma [29]): 85.73 min
